# Assay results published in ChEMBL document CHEMBL2321783, “Structure-activity relationships of peptides incorporating a bioactive reverse-turn heterocycle at the melanocortin receptors: identification of a 5800-fold mouse melanocortin-3 receptor (mMC3R) selective antagonist/partial agonist versus the mouse melanocortin-4 receptor (mMC4R)” (J Med Chem, 2013).
# Legend:
# [1] = target: Melanocyte-stimulating hormone receptor (Mus musculus, UniProt Q01727); test: Agonist activity at mouse MC1 receptor expressed in HEK293 cells after 6 hrs by cAMP-based beta-galactosidase reporter gene assay; format: functional, cell-based
# Melanocyte-stimulating hormone receptor, sequence (Q01727 whole entry): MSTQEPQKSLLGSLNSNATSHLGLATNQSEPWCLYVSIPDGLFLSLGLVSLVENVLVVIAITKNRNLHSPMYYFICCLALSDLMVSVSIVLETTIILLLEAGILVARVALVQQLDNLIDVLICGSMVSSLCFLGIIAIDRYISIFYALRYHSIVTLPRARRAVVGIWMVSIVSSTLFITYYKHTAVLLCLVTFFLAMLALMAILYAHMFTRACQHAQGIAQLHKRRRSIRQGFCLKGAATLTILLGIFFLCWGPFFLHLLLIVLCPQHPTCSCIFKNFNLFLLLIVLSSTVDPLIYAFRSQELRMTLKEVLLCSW
# How it was run: (§1)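 HEK-293 cells stably expressing the mouse receptor, kept in DMEM with 10% fetal calf serum, transfected with CRE/β-galactosidase reporter. Efficacy is relative to NDP-MSH on the same plate. EC50 is the mean of duplicate wells from three or more independent experiments, fitted by nonlinear least squares.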
# Melanocortin receptor 5 = Melanocortin receptor 5 (Mus musculus, UniProt P41149); test: Agonist activity at mouse MC5 receptor expressed in HEK293 cells after 6 hrs by cAMP-based beta-galactosidase reporter gene assay; format: functional, cell-based; how it was run: as §1
# Melanocortin receptor 5, sequence (P41149 whole entry): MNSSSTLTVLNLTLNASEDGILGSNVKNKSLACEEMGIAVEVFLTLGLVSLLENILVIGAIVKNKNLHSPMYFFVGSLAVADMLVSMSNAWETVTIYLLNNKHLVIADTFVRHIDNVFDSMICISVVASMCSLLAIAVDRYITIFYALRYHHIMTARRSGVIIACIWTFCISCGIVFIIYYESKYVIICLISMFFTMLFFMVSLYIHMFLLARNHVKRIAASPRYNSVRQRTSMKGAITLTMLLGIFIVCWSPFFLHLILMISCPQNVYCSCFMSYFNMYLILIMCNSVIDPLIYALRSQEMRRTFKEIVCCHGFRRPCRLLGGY
# Melanocortin receptor 3 [2] = target: T1, Melanocortin receptor 3 (Mus musculus, UniProt P33033); test: Agonist activity at mouse MC3 receptor expressed in HEK293 cells after 6 hrs by cAMP-based beta-galactosidase reporter gene assay; format: functional, cell-based; how it was run: as §1
# T1 sequence (P33033 whole entry): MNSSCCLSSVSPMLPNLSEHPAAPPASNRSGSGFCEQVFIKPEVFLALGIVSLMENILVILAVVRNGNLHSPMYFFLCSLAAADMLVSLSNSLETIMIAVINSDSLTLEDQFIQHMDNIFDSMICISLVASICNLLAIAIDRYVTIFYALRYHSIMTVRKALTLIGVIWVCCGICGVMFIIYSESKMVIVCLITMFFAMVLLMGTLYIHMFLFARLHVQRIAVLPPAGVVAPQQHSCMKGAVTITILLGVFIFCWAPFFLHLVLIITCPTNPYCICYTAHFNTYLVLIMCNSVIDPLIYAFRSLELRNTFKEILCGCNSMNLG
# Melanocortin receptor 4 = Melanocortin receptor 4 (Mus musculus, UniProt P56450); test: Agonist activity at mouse MC4 receptor expressed in HEK293 cells after 6 hrs by cAMP-based beta-galactosidase reporter gene assay; format: functional, cell-based; how it was run: as §1
# Melanocortin receptor 4, sequence (P56450 whole entry): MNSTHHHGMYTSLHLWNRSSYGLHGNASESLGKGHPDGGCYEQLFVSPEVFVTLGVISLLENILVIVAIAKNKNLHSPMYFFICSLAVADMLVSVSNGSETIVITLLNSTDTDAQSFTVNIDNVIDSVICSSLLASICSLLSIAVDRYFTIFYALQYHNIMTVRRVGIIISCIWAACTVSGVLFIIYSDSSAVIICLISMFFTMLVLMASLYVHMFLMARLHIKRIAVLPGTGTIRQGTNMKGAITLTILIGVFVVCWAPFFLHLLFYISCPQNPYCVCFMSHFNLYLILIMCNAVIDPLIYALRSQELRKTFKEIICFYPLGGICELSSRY
# [3] = target: Melanocortin receptor 3 (Mus musculus) (UniProt P33033); test: Partial agonist activity at mouse MC3 receptor expressed in HEK293 cells at 10^-4 M to 10^-12 M after 6 hrs by cAMP-based beta-galactosidase reporter gene assay; format: functional, cell-based
# Melanocortin receptor 3 (Mus musculus), sequence (P33033 whole entry): as the sequence (P33033 whole entry) above
# How it was run: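 In the mMC3R HEK-293 CRE/β-galactosidase reporter assay, cells were exposed 6 h to peptide at 10^-4 to 10^-12 M in IBMX/BSA medium. Maximal efficacy is expressed relative to NDP-MSH run on the same plate.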
# Mus musculus = species on record: Mus musculus; test: Selectivity for mouse MC3 receptor over mouse MC4 receptor
# Melanocortin receptor 3 [4] = target: T1, Melanocortin receptor 3; test: Antagonist activity at mouse MC3 receptor expressed in HEK293 cells after 6 hrs by cAMP-based beta-galactosidase reporter gene assay; format: functional, cell-based; conditions: read-out: pA2 (converted)
EC50 (Melanocortin receptor 3 [2]),Structure (SMILES),other results
49 nM,C[C@@H]1NC(=O)[C@H](CC(N)=O)NC(=O)[C@H](Cc2c[nH]c3ccccc23)N2C[C@H](CCCNC(=N)N)NC(=O)[C@@H](CSCC2=O)NC(=O)[C@@H](Cc2ccc(I)cc2)NC(=O)[C@H](Cc2cnc[nH]2)NC(=O)[C@@H](NC(=O)[C@@H](N)Cc2ccc(O)cc2)CSSC[C@@H](C(=O)N[C@@H](Cc2ccc(O)cc2)C(N)=O)NC(=O)[C@H](Cc2ccccc2)NC1=O,
1900 nM,C[C@@H]1NC(=O)[C@H](CC(N)=O)NC(=O)[C@H](Cc2c[nH]c3ccccc23)N2C[C@H](CCCNC(=N)N)NC(=O)[C@@H](CSCC2=O)NC(=O)[C@@H](Cc2ccccc2)NC(=O)[C@@H]2CCCN2C(=O)[C@@H](NC(=O)[C@@H](N)Cc2ccc(O)cc2)CSSC[C@@H](C(=O)N[C@@H](Cc2ccc(O)cc2)C(N)=O)NC(=O)[C@H](Cc2ccccc2)NC1=O,
4020 nM,C[C@@H]1NC(=O)[C@@H](NC(=O)[C@@H](N)Cc2ccc(O)cc2)CSSC[C@@H](C(=O)N[C@@H](Cc2ccc(O)cc2)C(N)=O)NC(=O)[C@H](Cc2ccccc2)NC(=O)[C@H](C)NC(=O)[C@H](CC(N)=O)NC(=O)[C@H](Cc2c[nH]c3ccccc23)N2C[C@H](CCCNC(=N)N)NC(=O)[C@@H](CSCC2=O)NC(=O)[C@@H](Cc2ccccc2)NC1=O,
4500 nM,C[C@@H]1NC(=O)[C@H](CC(N)=O)NC(=O)[C@H](Cc2c[nH]c3ccccc23)N2C[C@H](CCCNC(=N)N)NC(=O)[C@@H](CSCC2=O)NC(=O)[C@@H](Cc2ccccc2)NC(=O)[C@H](Cc2ccccc2)NC(=O)[C@@H](NC(=O)[C@@H](N)Cc2ccc(O)cc2)CSSC[C@@H](C(=O)N[C@@H](Cc2ccc(O)cc2)C(N)=O)NC(=O)[C@H](Cc2ccccc2)NC1=O,
2230 nM,C[C@@H]1NC(=O)[C@H](CC(N)=O)NC(=O)[C@H](C)N2C[C@H](CCCNC(=N)N)NC(=O)[C@@H](CSCC2=O)NC(=O)[C@@H](Cc2ccccc2)NC(=O)[C@H](Cc2cnc[nH]2)NC(=O)[C@@H](NC(=O)[C@@H](N)Cc2ccc(O)cc2)CSSC[C@@H](C(=O)N[C@@H](Cc2ccc(O)cc2)C(N)=O)NC(=O)[C@H](Cc2ccccc2)NC1=O,

# Further lines, the compound ahead of its results:
Structure (SMILES),EC50 (Melanocortin receptor 3 [2]),other results
C[C@@H]1NC(=O)[C@H](CC(N)=O)NC(=O)[C@H](Cc2c[nH]c3ccccc23)NC(=O)[C@H](CCCN=C(N)N)NC(=O)[C@@H](Cc2ccccc2)NC(=O)[C@H](Cc2cnc[nH]2)NC(=O)[C@@H](NC(=O)[C@@H](N)Cc2ccc(O)cc2)CSSC[C@@H](C(=O)N[C@@H](Cc2ccc(O)cc2)C(N)=O)NC(=O)[C@H](Cc2ccccc2)NC1=O,1.7 nM,EC50 [1]: 0.3 nM; EC50 (Melanocortin receptor 5): 1.45 nM; EC50 (Melanocortin receptor 4): 0.17 nM
C[C@@H]1NC(=O)[C@H](CC(N)=O)NC(=O)[C@H](Cc2c[nH]c3ccccc23)N2C[C@H](CCCNC(=N)N)NC(=O)[C@@H](CSCC2=O)NC(=O)[C@@H](Cc2ccc3ccccc3c2)NC(=O)[C@H](Cc2cnc[nH]2)NC(=O)[C@@H](NC(=O)[C@@H](N)Cc2ccc(O)cc2)CSSC[C@@H](C(=O)N[C@@H](Cc2ccc(O)cc2)C(N)=O)NC(=O)[C@H](Cc2ccccc2)NC1=O,,Emax [3]: 20%
C[C@@H]1NC(=O)[C@H](CC(N)=O)NC(=O)[C@H](Cc2c[nH]c3ccccc23)N2C[C@H](CCCNC(=N)N)NC(=O)[C@@H](CSCC2=O)NC(=O)[C@@H](Cc2ccc(-c3ccccc3)cc2)NC(=O)[C@H](Cc2cnc[nH]2)NC(=O)[C@@H](NC(=O)[C@@H](N)Cc2ccc(O)cc2)CSSC[C@@H](C(=O)N[C@@H](Cc2ccc(O)cc2)C(N)=O)NC(=O)[C@H](Cc2ccccc2)NC1=O,,Emax [3]: 10%; Selectivity ratio (Mus musculus): 5800; Kb (Melanocortin receptor 3 [4]): 0.126 nM
C[C@@H]1NC(=O)[C@H](CC(N)=O)NC(=O)[C@H](Cc2c[nH]c3ccccc23)N2C[C@H](CCCN=C(N)N)NC(=O)[C@@H](CSCC2=O)NC(=O)[C@@H](Cc2ccc3ccccc3c2)NC(=O)[C@H](Cc2cnc[nH]2)NC(=O)[C@@H](NC(=O)[C@@H](N)Cc2ccc(O)cc2)CSSC[C@@H](C(=O)N[C@@H](Cc2ccc(O)cc2)C(N)=O)NC(=O)[C@H](Cc2ccccc2)NC1=O,,Kb (Melanocortin receptor 3 [4]): 25.1 nM
C[C@@H]1NC(=O)[C@H](CC(N)=O)NC(=O)[C@H](Cc2c[nH]c3ccccc23)N2C[C@H](CCCN=C(N)N)NC(=O)[C@@H](CSCC2=O)NC(=O)[C@@H]2CCCN2C(=O)[C@H](Cc2cnc[nH]2)NC(=O)[C@@H](NC(=O)[C@@H](N)Cc2ccc(O)cc2)CSSC[C@@H](C(=O)N[C@@H](Cc2ccc(O)cc2)C(N)=O)NC(=O)[C@H](Cc2ccccc2)NC1=O,10300 nM,
C[C@@H]1NC(=O)[C@H](CC(N)=O)NC(=O)[C@H](Cc2ccc3ccccc3c2)N2C[C@H](CCCNC(=N)N)NC(=O)[C@@H](CSCC2=O)NC(=O)[C@@H](Cc2ccccc2)NC(=O)[C@H](Cc2cnc[nH]2)NC(=O)[C@@H](NC(=O)[C@@H](N)Cc2ccc(O)cc2)CSSC[C@@H](C(=O)N[C@@H](Cc2ccc(O)cc2)C(N)=O)NC(=O)[C@H](Cc2ccccc2)NC1=O,200 nM,
C[C@@H]1NC(=O)[C@H](Cc2cnc[nH]2)NC(=O)[C@@H](NC(=O)[C@@H](N)Cc2ccc(O)cc2)CSSC[C@@H](C(=O)N[C@@H](Cc2ccc(O)cc2)C(N)=O)NC(=O)[C@H](Cc2ccccc2)NC(=O)[C@H](C)NC(=O)[C@H](CC(N)=O)NC(=O)[C@H](Cc2c[nH]c3ccccc23)N2C[C@H](CCCN=C(N)N)NC(=O)[C@@H](CSCC2=O)NC1=O,7720 nM,EC50 [1]: 12500 nM; EC50 (Melanocortin receptor 5): 7700 nM; EC50 (Melanocortin receptor 4): 20100 nM
C[C@@H]1NC(=O)[C@H](CC(N)=O)NC(=O)[C@H](Cc2ccc(-c3ccccc3)cc2)N2C[C@H](CCCN=C(N)N)NC(=O)[C@@H](CSCC2=O)NC(=O)[C@@H](Cc2ccccc2)NC(=O)[C@H](Cc2cnc[nH]2)NC(=O)[C@@H](NC(=O)[C@@H](N)Cc2ccc(O)cc2)CSSC[C@@H](C(=O)N[C@@H](Cc2ccc(O)cc2)C(N)=O)NC(=O)[C@H](Cc2ccccc2)NC1=O,230 nM,
C[C@@H]1NC(=O)[C@H](CC(N)=O)NC(=O)[C@@H](Cc2ccc3ccccc3c2)N2C[C@H](CCCNC(=N)N)NC(=O)[C@@H](CSCC2=O)NC(=O)[C@@H](Cc2ccccc2)NC(=O)[C@H](Cc2cnc[nH]2)NC(=O)[C@@H](NC(=O)[C@@H](N)Cc2ccc(O)cc2)CSSC[C@@H](C(=O)N[C@@H](Cc2ccc(O)cc2)C(N)=O)NC(=O)[C@H](Cc2ccccc2)NC1=O,180 nM,
